Assay results from ChEMBL document CHEMBL1123304 (J Med Chem, 1986).

How the values were obtained:
[1] = species: Mus musculus; assay: Compound was evaluated for the inhibitory activity against tetrabenazine catalepsy in mice; format: functional
Procedure, shortened: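 Male CFLP (Swiss) mice, 18–22 g, 10/group. Tetrabenazine 25 mg/kg ip, 30 min before testing. Catalepsy scored on a vertical grid. Compounds given sc 15 or 30 min before testing. Controls received the vehicle. ED50 with range.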

[2] = species: Mus musculus; assay: Compound was evaluated for the inhibitory activity against Tetrabenazine ptosis in mice; format: functional
Procedure, shortened: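 CFLP male mice, 18–22 g, 10/group. Tetrabenazine 35 mg/kg ip at −20 min. Ptosis rated by an observer blind to treatment. Compounds given sc 15 or 30 min beforehand. Controls received the vehicle. ED50 with range.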

[3] = test system: Mus musculus; assay: Dose influencing (+/-) the spontaneous motility in mice, administered intraperitoneally (ip); format: functional
Procedure, shortened: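 CFLP male mice, 10/group. Spontaneous motility recorded in a circuit-closing apparatus, no amphetamine. Compounds given 15 or 30 min before testing. Vehicle controls. Minimum dose raising (+) or lowering (−) motility, ip.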

[4] = biological target: Sodium-dependent dopamine transporter (Mus musculus) (UniProt Q61327); assay: Compound was evaluated for the inhibitory activity against Haloperidol catalepsy in mice; format: functional
Chain of Sodium-dependent dopamine transporter (Mus musculus) (Q61327 whole entry): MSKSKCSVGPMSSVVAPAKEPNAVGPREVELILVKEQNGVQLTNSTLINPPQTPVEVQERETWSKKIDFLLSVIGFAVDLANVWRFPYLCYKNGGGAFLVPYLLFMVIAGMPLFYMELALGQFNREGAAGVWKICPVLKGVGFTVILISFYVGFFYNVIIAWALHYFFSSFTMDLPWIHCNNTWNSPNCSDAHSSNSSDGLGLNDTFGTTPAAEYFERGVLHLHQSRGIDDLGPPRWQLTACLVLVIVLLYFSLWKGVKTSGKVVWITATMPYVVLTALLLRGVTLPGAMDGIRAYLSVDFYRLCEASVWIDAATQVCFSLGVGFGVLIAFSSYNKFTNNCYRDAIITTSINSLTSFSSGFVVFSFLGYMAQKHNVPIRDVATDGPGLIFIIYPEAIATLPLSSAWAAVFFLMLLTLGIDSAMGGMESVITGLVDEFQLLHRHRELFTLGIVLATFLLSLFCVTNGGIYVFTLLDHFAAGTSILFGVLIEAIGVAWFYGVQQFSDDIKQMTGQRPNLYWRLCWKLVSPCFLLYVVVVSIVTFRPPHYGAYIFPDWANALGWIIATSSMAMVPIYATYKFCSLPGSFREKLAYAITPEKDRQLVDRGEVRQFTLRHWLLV
Procedure, shortened: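 Male CFLP (Swiss) mice, 18–22 g, 10/group. Haloperidol 5 mg/kg ip, 60 min. Catalepsy tested on a vertical grid. Compounds given sc 15 or 30 min before testing, in saline or the listed vehicles. Controls received the vehicle. ED50 with range.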

[5] = species: Mus musculus; assay: Amphetamine induced motility in mice; format: functional
[6] = species: Felis catus; assay: Compound was tested for potentiating the dopamine-induced hypotension in cats.; format: functional
[7] = species: Mus musculus; assay: Inhibitory activity against reserpine hypothermia in mice.; format: functional
Procedure, shortened: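 Mice (male CFLP, 18–22 g, 10/group) given reserpine 1 mg/kg ip 3 h before testing. Rectal temperature read with a thermistor probe. Compounds given sc 15 or 30 min before testing. Minimum effective dose.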

[8] = Lethal effect was determined in mice; format: ADME, organism-based; conditions: mouse, in vivo
Procedure, shortened: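 Male CFLP (Swiss) mice, 18–22 g, dosed sc. Vehicle was physiological saline, with Tween-80 added for some compounds in this determination; controls received the solvent. LD50 in mg/kg determined.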

[9] = biological target: Sodium-dependent dopamine transporter (Rattus norvegicus) (UniProt P23977); assay: Inhibitory activity against inducing stereotypy in rats; format: functional
Chain of Sodium-dependent dopamine transporter (Rattus norvegicus) (P23977 whole entry): as the sequence (Q61327 whole entry) above, with P21S, V57A, S194A, R600H, V619L counted along it
Procedure, shortened: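 Male CFY (Sprague-Dawley) rats. Animals showing stereotypy were placed in an activity meter. Doses giving 5 times control motility were determined. Minimum effective dose, sc.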

[10] = test system: Mus musculus; assay: Inhibitory activity against tetrabenazine catalepsy in mice (sc); format: functional
[11] = test system: Mus musculus; assay: Inhibition of tetrabenazine ptosis in mice (sc).; format: functional
[12] = species: Felis catus; assay: Compound was tested for potentiating the dopamine-induced hypotension in cats; format: functional
[13] = test system: Mus musculus; assay: Compound was evaluated for the dose influencing (+/-) the amphetamine induced motility in mice, administered intraperitoneally (ip); format: functional

Row | SMILES | ED50 [1] | ED50 [2] | EDmin [3] | ED50 [4] | EDmin [5] | EDmin [6] | EDmin [7] | LD50 [8] | EDmin [9] | ED50 [10] | ED50 [11] | EDmin [12] | EDmin [13]
1 | CN1Cc2c(NC(=O)CCCl)cccc2C(c2ccccc2)C1 (stereo unspecified) | > 30 mg/kg | 8.8 mg/kg | >30 mg/kg | 19 mg/kg | >15 mg/kg | 1 mg/kg | >30 mg/kg | 89 mg/kg | 20.5 mg/kg |  |  |  | 
2 | CN1Cc2c(NC(=O)OCCCl)cccc2C(c2ccccc2)C1 (stereo unspecified) | 9 mg/kg | 2.5 mg/kg | >20 mg/kg | 11 mg/kg | 5 mg/kg | 2 mg/kg | 20 mg/kg | 160 mg/kg | > 20.5 mg/kg |  |  |  | 
3 | CC(C)NCC(=O)Nc1cccc2c1CN(C)CC2c1ccccc1 (stereo unspecified) |  |  | 30 mg/kg |  | >30 mg/kg | 1 mg/kg | 20 mg/kg | 300 mg/kg | > 52.4 mg/kg | 14 mg/kg |  |  | 
4 | CCOC(=O)Nc1cccc2c1CN(C)CC2c1ccc(Cl)cc1 (stereo unspecified) |  |  | 3 mg/kg |  | 20 mg/kg | 0.5 mg/kg | 10 mg/kg | 830 mg/kg | 5.2 mg/kg | 4.8 mg/kg | 0.6 mg/kg |  | 
5 | CCOC(=O)Nc1cccc2c1CN(C)CC2c1ccccc1 (stereo unspecified) |  |  | >8 mg/kg |  | 4 mg/kg |  | 2 mg/kg | 71 mg/kg | > 12.8 mg/kg | 3.2 mg/kg | ~4 mg/kg |  | 
6 | CCCCNC(=O)Nc1cccc2c1CN(C)CC2c1ccc(C)cc1 (stereo unspecified) |  |  | 20 mg/kg |  | 20 mg/kg | >5 mg/kg | 20 mg/kg | > 1200 mg/kg | 83 mg/kg | 40 mg/kg | ~15 mg/kg |  | 
7 | CCCCOC(=O)Nc1cccc2c1CN(C)CC2c1ccccc1 (stereo unspecified) |  |  | 5 mg/kg |  | >5 mg/kg | 2 mg/kg | 20 mg/kg | 180 mg/kg | 20.5 mg/kg | 4 mg/kg | 2.6 mg/kg |  | 
8 | CCCCNCC(=O)Nc1cccc2c1CN(C)CC2c1ccc(C)cc1 (stereo unspecified) |  |  | 5 mg/kg |  | >10 mg/kg | 1 mg/kg | 10 mg/kg | 320 mg/kg | 52.4 mg/kg | 34 mg/kg | ~2.5 mg/kg |  | 
9 | CN1Cc2c(NC(=O)CN3CCOCC3)cccc2C(c2ccccc2)C1 (stereo unspecified) |  |  | 60 mg/kg |  | 60 mg/kg | 3 mg/kg | 20 mg/kg | 295 mg/kg | 83 mg/kg | 39 mg/kg |  |  | 
10 | CCCCNCCC(=O)Nc1cccc2c1CN(C)CC2c1ccccc1 (stereo unspecified) |  |  | >80 mg/kg |  | >80 mg/kg | >5 mg/kg | >40 mg/kg | 292 mg/kg | > 83 mg/kg | ~46 mg/kg | 74 mg/kg |  | 
11 | CN1Cc2c(N)cccc2C(c2ccc(F)cc2)C1 (stereo unspecified) |  |  | 5 mg/kg |  | 10 mg/kg | 0.2 mg/kg | 2 mg/kg | 222 mg/kg |  | ~3.6 mg/kg | 0.25 mg/kg |  | 
12 | CCNCC(=O)Nc1cccc2c1CN(C)CC2c1ccccc1 (stereo unspecified) |  |  | >60 mg/kg |  | >30 mg/kg | 2 mg/kg | 60 mg/kg | 320 mg/kg | 52.4 mg/kg | 47 mg/kg |  |  | 
13 | CCOC(=O)Nc1cccc2c1CN(C)CC2c1ccc(F)cc1 (stereo unspecified) |  |  | 20 mg/kg |  | 5 mg/kg | 2 mg/kg | 10 mg/kg | 255 mg/kg | 8 mg/kg | 3.5 mg/kg | 3.3 mg/kg |  | 
14 | CCCNC(=O)Nc1cccc2c1CN(C)CC2c1ccccc1 (stereo unspecified) |  |  | >80 mg/kg |  | 80 mg/kg | 10 mg/kg | >60 mg/kg | 455 mg/kg | > 83 mg/kg | > 80 mg/kg | > 80 mg/kg |  | 
15 | CN1Cc2c(NC(=O)CCl)cccc2C(c2ccccc2)C1 (stereo unspecified) | 10 mg/kg | 3 mg/kg | 20 mg/kg | 10 mg/kg | 10 mg/kg | 1 mg/kg | >30 mg/kg | 94 mg/kg | 8 mg/kg |  |  |  | 
16 | CCCCNCC(=O)Nc1cccc2c1CN(C)CC2c1ccc(Cl)cc1 (stereo unspecified) |  |  | >20 mg/kg |  | >20 mg/kg | 0.5 mg/kg | 5 mg/kg | 320 mg/kg | 32.8 mg/kg | 13.5 mg/kg | 3.9 mg/kg |  | 

Row | SMILES | ED50 [1] | ED50 [2] | EDmin [3] | ED50 [4] | EDmin [5] | EDmin [6] | EDmin [7] | LD50 [8] | EDmin [9] | ED50 [10] | ED50 [11] | EDmin [12] | EDmin [13]
17 | CN1Cc2c(NC(=O)CN3CCCCC3)cccc2C(c2ccccc2)C1 (stereo unspecified) |  |  | >100 mg/kg |  | >60 mg/kg | 3.5 mg/kg | 20 mg/kg | 520 mg/kg | > 83 mg/kg | ~65 mg/kg |  |  | 
18 | CN1Cc2c(NC(=O)CN3CCCC3)cccc2C(c2ccccc2)C1 (stereo unspecified) |  |  | 120 mg/kg |  | >120 mg/kg | 3 mg/kg | 50 mg/kg | 380 mg/kg | 52.4 mg/kg | 39 mg/kg | ~25 mg/kg |  | 
19 | CCNC(=O)Nc1cccc2c1CN(C)CC2c1ccccc1 (stereo unspecified) |  |  | 80 mg/kg |  | 40 mg/kg | 6 mg/kg | 40 mg/kg | 290 mg/kg | > 83 mg/kg | 80 mg/kg | 54 mg/kg |  | 
20 | CC(C)c1ccc(C2CN(C)Cc3c(N)cccc32)cc1 (stereo unspecified) |  |  | 80 mg/kg |  | 80 mg/kg | 2 mg/kg | 50 mg/kg | 1100 mg/kg |  | > 80 mg/kg | 68 mg/kg |  | 
21 | CCCCNC(=O)Nc1cccc2c1CN(C)CC2c1ccccc1 (stereo unspecified) |  |  | 80 mg/kg |  | 80 mg/kg | 2 mg/kg | >40 mg/kg | 430 mg/kg | > 83 mg/kg | ~40 mg/kg | 23 mg/kg |  | 
22 | CC(C)NCCC(=O)Nc1cccc2c1CN(C)CC2c1ccccc1 (stereo unspecified) |  |  | 160 mg/kg |  | 160 mg/kg | 2 mg/kg | 200 mg/kg | 900 mg/kg | > 83 mg/kg | 150 mg/kg | ~125 mg/kg |  | 
23 | CN1Cc2c(N)cccc2C(c2ccccc2)C1 (stereo unspecified) [NOMIFENSINE] |  |  | 10 mg/kg |  | >5 mg/kg |  |  | 336 mg/kg |  |  |  | 0.5 mg/kg | 
24 | Cc1ccc(C2CN(C)Cc3c(N)cccc32)cc1 (stereo unspecified) |  |  | 15 mg/kg |  |  | 0.2 mg/kg | 2 mg/kg | 800 mg/kg |  | 1.6 mg/kg | ~1.2 mg/kg |  | 10 mg/kg
25 | CN1Cc2c(NC(=O)OCc3ccccc3)cccc2C(c2ccccc2)C1 (stereo unspecified) |  |  | 100 mg/kg |  | 100 mg/kg | >5 mg/kg | 20 mg/kg | > 1000 mg/kg | 12 mg/kg | ~15 mg/kg | 16 mg/kg |  | 
26 | CCNCCC(=O)Nc1cccc2c1CN(C)CC2c1ccccc1 (stereo unspecified) |  |  | 160 mg/kg |  | >160 mg/kg | 4 mg/kg | 200 mg/kg | 720 mg/kg | 134 mg/kg | > 200 mg/kg | > 160 mg/kg |  | 
27 | CN1Cc2c(N)cccc2C(c2ccc(Cl)cc2)C1 (stereo unspecified) |  |  | 10 mg/kg |  | 5 mg/kg |  | 2 mg/kg | 240 mg/kg |  | 1.6 mg/kg | 1.1 mg/kg |  | 
28 | CCCCNCC(=O)Nc1cccc2c1CN(C)CC2c1ccccc1 (stereo unspecified) |  |  | 15 mg/kg |  | >30 mg/kg | 2 mg/kg | >40 mg/kg | 240 mg/kg | 32.8 mg/kg | 32 mg/kg |  |  | 
29 | CCNCC(=O)Nc1cccc2c1CN(C)CC2c1ccc(Cl)cc1 (stereo unspecified) |  |  | 20 mg/kg |  | >20 mg/kg | 0.5 mg/kg | 5 mg/kg | 325 mg/kg | 32.8 mg/kg | 24 mg/kg | 6.4 mg/kg |  | 
30 | CCCCNC(=O)Nc1cccc2c1CN(C)CC2c1ccc(Cl)cc1 (stereo unspecified) |  |  | 15 mg/kg |  | >30 mg/kg | 3 mg/kg | >100 mg/kg | > 1000 mg/kg | 134 mg/kg | 44 mg/kg | 15 mg/kg |  | 
31 | CCNCC(=O)Nc1cccc2c1CN(C)CC2c1ccc(C)cc1 (stereo unspecified) |  |  | 10 mg/kg |  | >10 mg/kg | 1.5 mg/kg | 20 mg/kg | 320 mg/kg | > 83 mg/kg | ~45 mg/kg | 5.6 mg/kg |  | 
